Data published in ChEMBL document CHEMBL3616466, “Pyrazolo[3,4-h]quinolines promising photosensitizing agents in the treatment of cancer” (Eur J Med Chem, 2015).

Legend:
Format in all cases: functional
Jurkat [1] = experiment: Photocytotoxicity against human Jurkat cells assessed as growth inhibition at 2.5 J/cm'2 irradiation for 30 mins followed by drug treated for 72 hrs by MTT assay; conditions: light or radiation study
How it was run: (§1)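 Cells seeded at 5 × 10³ per well and pre-incubated 24 h. Drug dilutions in HBSS (pH 7.2, from DMSO stock) added for 30 min at 37 °C, then UV-A irradiation at the stated dose. Drug solution then replaced with culture medium and plates incubated 72 h. Viability by MTT; GI50 from concentration series.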

Jurkat [2] = experiment: Photocytotoxicity against human Jurkat cells assessed as growth inhibition at 1.25 J/cm'2 irradiation for 30 mins followed by drug treated for 72 hrs by MTT assay; conditions: light or radiation study; how it was run: as §1
HL-60 [3] = experiment: Photocytotoxicity against human HL60 cells assessed as growth inhibition at 2.5 J/cm'2 irradiation for 30 mins followed by drug treated for 72 hrs by MTT assay; conditions: HL-60, light or radiation study; how it was run: as §1
HL-60 [4] = experiment: Photocytotoxicity against human HL60 cells assessed as growth inhibition at 1.25 J/cm'2 irradiation for 30 mins followed by drug treated for 72 hrs by MTT assay; conditions: HL-60, light or radiation study; how it was run: as §1
MCF7 [5] = experiment: Photocytotoxicity against human MCF7 cells assessed as growth inhibition at 3.75 J/cm'2 irradiation for 30 mins followed by drug treated for 72 hrs by MTT assay; conditions: MCF7, light or radiation study; how it was run: as §1
MCF7 [6] = experiment: Photocytotoxicity against human MCF7 cells assessed as growth inhibition at 2.5 J/cm'2 irradiation for 30 mins followed by drug treated for 72 hrs by MTT assay; conditions: MCF7, light or radiation study; how it was run: as §1
A549 [7] = experiment: Photocytotoxicity against human A549 cells assessed as growth inhibition at 3.75 J/cm'2 irradiation for 30 mins followed by drug treated for 72 hrs by MTT assay; conditions: A549, light or radiation study; how it was run: as §1
A549 [8] = experiment: Photocytotoxicity against human A549 cells assessed as growth inhibition at 2.5 J/cm'2 irradiation for 30 mins followed by drug treated for 72 hrs by MTT assay; conditions: A549, light or radiation study; how it was run: as §1
LoVo [9] = experiment: Photocytotoxicity against human LoVo cells assessed as growth inhibition at 3.75 J/cm'2 irradiation for 30 mins followed by drug treated for 72 hrs by MTT assay; conditions: light or radiation study; how it was run: as §1
LoVo [10] = experiment: Photocytotoxicity against human LoVo cells assessed as growth inhibition at 2.5 J/cm'2 irradiation for 30 mins followed by drug treated for 72 hrs by MTT assay; conditions: light or radiation study; how it was run: as §1
Jurkat [11] = experiment: Cytotoxicity against human Jurkat cells assessed as growth inhibition after 72 hrs by MTT assay
HL-60 [12] = experiment: Cytotoxicity against human HL60 cells assessed as growth inhibition after 72 hrs by MTT assay; conditions: HL-60, 72 h
A549 [13] = experiment: Cytotoxicity against human A549 cells assessed as growth inhibition after 72 hrs by MTT assay; conditions: A549, 72 h
How it was run: (§2)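 Cells (5 × 10³ per well) pre-incubated 24 h at 37 °C, 5% CO₂, then exposed in the dark to serial concentrations diluted from DMSO stock into complete medium for 72 h at 37 °C. Viability read by MTT; GI50 derived. LoVo in Ham's F-12, MCF-7 and A-549 in DMEM, all with 10% FBS and penicillin/streptomycin.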

MCF7 [14] = experiment: Cytotoxicity against human MCF7 cells assessed as growth inhibition after 72 hrs by MTT assay; conditions: MCF7, 72 h; how it was run: as §2
LoVo [15] = experiment: Cytotoxicity against human LoVo cells assessed as growth inhibition after 72 hrs by MTT assay; how it was run: as §2

Compound | GI50 (Jurkat [1]) | GI50 (Jurkat [2]) | GI50 (HL-60 [3]) | GI50 (HL-60 [4]) | GI50 (MCF7 [5]) | GI50 (MCF7 [6]) | GI50 (A549 [7]) | GI50 (A549 [8]) | GI50 (LoVo [9]) | GI50 (LoVo [10]) | GI50 (Jurkat [11]) | GI50 (HL-60 [12]) | GI50 (A549 [13]) | GI50 (MCF7 [14]) | GI50 (LoVo [15])
Cn1c2c(cc(S(=O)(=O)c3ccccc3)c1=O)CCc1c-2cnn1-c1ccccc1Cl | 5.21 µM | > 20 µM | 4.82 µM | 11.5 µM | 12.6 µM | > 20 µM | 13 µM | > 20 µM | 13.1 µM | > 20 µM | – | – | – | – | –
O=c1[nH]c2c(cc1S(=O)(=O)c1ccccc1)CCc1c-2cnn1-c1ccc(Cl)cc1 | – | – | – | – | – | – | – | – | – | – | > 20 µM | > 20 µM | 6.25 µM | 11.2 µM | > 20 µM
COc1ccc(-n2ncc3c2CCc2cc(S(=O)(=O)c4ccccc4)c(OCc4ccccc4)nc2-3)cc1 | > 20 µM | > 20 µM | 9.09 µM | > 20 µM | > 20 µM | > 20 µM | 5.74 µM | > 20 µM | 2.76 µM | > 20 µM | – | – | – | – | –
COc1ccc(-n2ncc3c4[nH]c(=O)c(S(=O)(=O)c5ccccc5)cc4ccc32)cc1 | > 20 µM | > 20 µM | > 20 µM | > 20 µM | > 20 µM | > 20 µM | 4.26 µM | 5.39 µM | > 20 µM | > 20 µM | > 20 µM | > 20 µM | 6.56 µM | 8.36 µM | > 20 µM
O=c1[nH]c2c(cc1S(=O)(=O)c1ccccc1)CCc1c-2cnn1-c1ccccc1Cl | 3.95 µM | 11.3 µM | 2.76 µM | – | 10.4 µM | 13 µM | 8.97 µM | 13.3 µM | 10.1 µM | > 20 µM | – | – | – | – | –
COc1nc2c(cc1S(=O)(=O)c1ccccc1)CCc1c-2cnn1-c1ccccc1 | 0.71 µM | 3.65 µM | 0.79 µM | 2.83 µM | 1.84 µM | 2.47 µM | 2.89 µM | 7.56 µM | 1.1 µM | 3.14 µM | 12.1 µM | > 20 µM | > 20 µM | > 20 µM | > 20 µM
Cn1c2c(cc(S(=O)(=O)c3ccccc3)c1=O)CCc1c-2cnn1Cc1ccccc1 | 5.67 µM | > 20 µM | 6.79 µM | > 20 µM | > 20 µM | > 20 µM | > 20 µM | > 20 µM | 13 µM | > 20 µM | – | – | – | – | –
CCOC(=O)c1cc2c(nc1OC)-c1cnn(-c3ccc(Cl)cc3)c1CC2 | 1.81 µM | 4.47 µM | 1.71 µM | 5.38 µM | > 20 µM | > 20 µM | 2.3 µM | 3.68 µM | 1.13 µM | 2.79 µM | – | – | – | – | –
CCOC(=O)c1cc2c(nc1OC)-c1cnn(-c3ccc(OC)cc3)c1CC2 | 6.43 µM | 9.93 µM | 4.69 µM | 7.71 µM | > 20 µM | > 20 µM | 4.67 µM | 6.99 µM | 4.3 µM | 5.81 µM | – | – | – | – | –
O=c1[nH]c2c(ccc3c2cnn3-c2ccc(Cl)cc2)cc1S(=O)(=O)c1ccccc1 | – | – | – | – | – | – | – | – | – | – | > 20 µM | > 20 µM | 1.46 µM | 9.26 µM | > 20 µM
O=c1ccc2ccc3occc3c2o1 [ANGELICIN] | 1 µM | – | 1.2 µM | – | 1.5 µM | 4.42 µM | – | – | 1.11 µM | 4 µM | – | – | – | – | –
O=c1c(S(=O)(=O)c2ccccc2)cc2c(n1Cc1ccccc1)-c1cnn(-c3ccc(Cl)cc3)c1CC2 | 4.97 µM | > 20 µM | 7.17 µM | > 20 µM | 9.89 µM | > 20 µM | 6.64 µM | > 20 µM | 3.72 µM | 11.1 µM | 13.6 µM | 11.6 µM | > 20 µM | > 20 µM | > 20 µM
COc1nc2c(cc1S(=O)(=O)c1ccccc1)CCc1c-2cnn1C | 12.7 µM | > 20 µM | 9.79 µM | > 20 µM | > 20 µM | > 20 µM | > 20 µM | > 20 µM | > 20 µM | > 20 µM | – | – | – | – | –
O=c1[nH]c2c(cc1S(=O)(=O)c1ccccc1)CCc1c-2cnn1Cc1ccccc1 | 6.88 µM | > 20 µM | 5.06 µM | > 20 µM | > 20 µM | > 20 µM | > 20 µM | > 20 µM | 14.5 µM | > 20 µM | – | – | – | – | –
COc1nc2c(cc1S(=O)(=O)c1ccccc1)CCc1c-2cnn1-c1ccccc1Cl | 0.9 µM | 1.93 µM | 0.81 µM | 3.78 µM | 1.59 µM | 3.13 µM | 4.8 µM | 14.3 µM | 1.78 µM | 5.73 µM | 9.8 µM | 7.17 µM | > 20 µM | > 20 µM | > 20 µM
COc1ccc(-n2ncc3c2CCc2cc(S(=O)(=O)c4ccccc4)c(=O)[nH]c2-3)cc1 | – | – | – | – | – | – | – | – | – | – | > 20 µM | > 20 µM | 4.04 µM | 8.54 µM | > 20 µM
Cn1c2c(cc(S(=O)(=O)c3ccccc3)c1=O)CCc1c-2cnn1-c1ccc(Cl)cc1 | 3.01 µM | > 20 µM | 2.88 µM | > 20 µM | > 20 µM | > 20 µM | > 20 µM | > 20 µM | 11.1 µM | > 20 µM | – | – | – | – | –
COc1nc2c(cc1S(=O)(=O)c1ccccc1)CCc1c-2cnn1Cc1ccccc1 | 1.4 µM | 2.48 µM | 1.3 µM | 3.83 µM | 3.05 µM | 4 µM | 5.74 µM | 10.4 µM | 1.41 µM | 5.32 µM | 8.43 µM | 6.1 µM | > 20 µM | > 20 µM | > 20 µM
CCOC(=O)c1cc2c([nH]c1=O)-c1cnn(-c3ccc(Cl)cc3)c1CC2 | > 20 µM | > 20 µM | > 20 µM | > 20 µM | 9.85 µM | 7.32 µM | > 20 µM | > 20 µM | > 20 µM | > 20 µM | > 20 µM | > 20 µM | 5 µM | 6.38 µM | > 20 µM
COc1ccc(-n2ncc3c2CCc2cc(S(=O)(=O)c4ccccc4)c(=O)n(Cc4ccccc4)c2-3)cc1 | > 20 µM | > 20 µM | > 20 µM | > 20 µM | > 20 µM | > 20 µM | > 20 µM | > 20 µM | 4.12 µM | > 20 µM | – | – | – | – | –
Cn1c2c(cc(S(=O)(=O)c3ccccc3)c1=O)CCc1c-2cnn1-c1ccccc1 | 6.99 µM | > 20 µM | > 20 µM | > 20 µM | > 20 µM | > 20 µM | > 20 µM | > 20 µM | > 20 µM | > 20 µM | – | – | – | – | –
CCOC(=O)c1cc2c(n(C)c1=O)-c1cnn(-c3ccc(Cl)cc3)c1CC2 | > 20 µM | > 20 µM | 7.67 µM | > 20 µM | > 20 µM | > 20 µM | > 20 µM | > 20 µM | > 20 µM | > 20 µM | – | – | – | – | –
O=c1[nH]c2c(cc1S(=O)(=O)c1ccccc1)CCc1c-2cnn1-c1cccc(Cl)c1 | > 20 µM | > 20 µM | > 20 µM | > 20 µM | > 20 µM | > 20 µM | 9.53 µM | 14.1 µM | > 20 µM | > 20 µM | 4.55 µM | > 20 µM | 6.41 µM | > 20 µM | > 20 µM
COc1ccc(-n2ncc3c2CCc2cc(S(=O)(=O)c4ccccc4)c(=O)n(C)c2-3)cc1 | 6.68 µM | > 20 µM | 7.65 µM | > 20 µM | > 20 µM | > 20 µM | > 20 µM | > 20 µM | > 20 µM | > 20 µM | – | – | – | – | –
